In ChEMBL document CHEMBL1125192, “Analogues of the 5-HT1A serotonin antagonist 1-(2-methoxyphenyl)-4-[4-(2-phthalimido)butyl]piperazine with reduced alpha 1-adrenergic affinity” (J Med Chem, 1991):

These compounds were tested against D(2) dopamine receptor (Bos taurus, UniProt P20288) (assay: Binding affinity towards D2-dopaminergic receptor using [3H]NMSP as radioligand).
How it was run: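 Calf caudate (2 mg) with 1 nM [3H]NMSP in 140 mM NaCl; nonspecific binding defined by 10 μM sulpiride.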

D(2) dopamine receptor, sequence (P20288 whole entry): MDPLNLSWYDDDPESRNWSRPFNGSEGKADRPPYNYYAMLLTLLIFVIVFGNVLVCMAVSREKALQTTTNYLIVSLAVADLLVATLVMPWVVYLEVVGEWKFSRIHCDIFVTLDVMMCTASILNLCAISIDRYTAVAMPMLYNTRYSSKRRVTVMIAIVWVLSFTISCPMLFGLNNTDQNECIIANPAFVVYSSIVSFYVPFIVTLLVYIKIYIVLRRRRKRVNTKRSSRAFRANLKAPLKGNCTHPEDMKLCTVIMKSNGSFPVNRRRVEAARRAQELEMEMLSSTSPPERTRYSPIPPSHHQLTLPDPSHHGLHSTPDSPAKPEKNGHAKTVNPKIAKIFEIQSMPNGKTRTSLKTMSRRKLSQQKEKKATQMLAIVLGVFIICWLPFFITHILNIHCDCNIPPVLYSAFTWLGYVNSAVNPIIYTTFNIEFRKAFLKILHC

| Compound | Ki [µM] |
| --- | --- |
| COc1ccccc1N1CCN(CCCCNC(=O)C23C[C@H]4C[C@@H](C2)C[C@@H](C3)C4)CC1 | 0.0027 |

Each compound was assayed against Serotonin 1a (5-HT1a) receptor/Adrenergic receptor alpha-1 (Rattus norvegicus) (UniProt P15823+P23944+P43140+P19327) (assay: Ratio of Ki value for alpha-1 receptor to that of 5-HT1A receptor).
Format: protein assay
How it was run: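 Ratio of two radioligand binding Ki values. 5-HT1A binding used 0.1 nM [3H]-8-OH-DPAT with rat hippocampal homogenate (6 mg), and 10 μM 8-OH-DPAT defined nonspecific binding. α1-adrenergic binding used 1.0 nM [3H]WB4101 plus 100 nM 8-OH-DPAT with rat frontal cortex (10 mg), and 1 μM prazosin defined nonspecific binding.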

| Compound | Selectivity |
| --- | --- |
| COc1ccccc1N1CCN(CCCCNC(=O)C(C)(C)C)CC1 | 74 |
| COc1ccccc1N1CCN(CCCCNC(=O)c2ccc(I)cc2)CC1 | 4 |
| COc1ccccc1N1CCN(CCCCNC(=O)c2ccc([N+](=O)[O-])cc2)CC1 | 3 |
| O=C1c2ccccc2C(=O)N1CCCCN1CCN(c2ccc([N+](=O)[O-])cc2)CC1 | 0.4 |
| COc1ccc(OC)c(N2CCN(CCCCN3C(=O)c4ccccc4C3=O)CC2)c1 | 0.7 |
| COc1ccccc1N1CCN(CCCCNC(=O)CCCc2ccccc2)CC1 | 7 |
| O=C1c2ccccc2C(=O)N1CCCCN1CCN(c2ccccc2[N+](=O)[O-])CC1 | 6 |
| COc1ccccc1N1CCN(CCCCNC(=O)c2ccc(Cl)cc2)CC1 | 6 |
| COc1ccccc1N1CCN(CCCCNC(=O)c2ccc(O)cc2)CC1 | 3 |
| O=C(NCCCCN1CCN(c2cccc3ccccc23)CC1)C12C[C@H]3C[C@@H](C1)C[C@@H](C2)C3 | 156 |
| COc1ccccc1N1CCN(CCCCNC(=O)c2ccc(Cl)c(Cl)c2)CC1 | 11 |
| O=C1c2ccccc2C(=O)N1CCCCN1CCN(c2cccc3ccccc23)CC1 | 22 |
| COc1ccccc1N1CCN(CCCCNC(=O)c2ccc(N)cc2)CC1 | 4 |
| CCCCC(=O)NCCCCN1CCN(c2ccccc2OC)CC1 | 11 |

What follows are compounds tested against D(1A) dopamine receptor (Rattus norvegicus, UniProt P18901) (assay: Binding affinity towards Dopamine receptor D1 using [3H]SCH-23390 as radioligand).
D(1A) dopamine receptor, sequence (P18901 whole entry): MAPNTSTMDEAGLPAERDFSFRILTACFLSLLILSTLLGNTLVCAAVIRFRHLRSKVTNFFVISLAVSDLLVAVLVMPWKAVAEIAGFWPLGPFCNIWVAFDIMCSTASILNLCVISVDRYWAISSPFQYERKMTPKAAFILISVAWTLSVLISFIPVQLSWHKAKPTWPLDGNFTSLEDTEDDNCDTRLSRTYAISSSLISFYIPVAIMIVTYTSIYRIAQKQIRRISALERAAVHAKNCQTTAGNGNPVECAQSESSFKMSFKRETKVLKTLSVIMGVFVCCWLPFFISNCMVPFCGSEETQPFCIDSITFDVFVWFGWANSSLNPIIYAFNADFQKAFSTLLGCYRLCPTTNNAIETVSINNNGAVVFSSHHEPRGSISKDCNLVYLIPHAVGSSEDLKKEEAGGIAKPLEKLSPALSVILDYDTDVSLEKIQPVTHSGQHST
How it was run: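 Homogenized rat striatum (2 mg), 1 nM [3H]SCH-23390 with 20 nM ketanserin added; 1 μM SCH-23390 defined nonspecific binding.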

| Compound | Ki [µM] |
| --- | --- |
| COc1ccccc1N1CCN(CCCCNC(=O)C23C[C@H]4C[C@@H](C2)C[C@@H](C3)C4)CC1 | > 1 |

What follows are compounds tested against T1, 5-hydroxytryptamine receptor 2C (Rattus norvegicus, UniProt P08909) (assay: Binding affinity towards 5-hydroxytryptamine 1C receptor using [3H]mesulergine as radioligand).
T1 sequence (P08909 whole entry): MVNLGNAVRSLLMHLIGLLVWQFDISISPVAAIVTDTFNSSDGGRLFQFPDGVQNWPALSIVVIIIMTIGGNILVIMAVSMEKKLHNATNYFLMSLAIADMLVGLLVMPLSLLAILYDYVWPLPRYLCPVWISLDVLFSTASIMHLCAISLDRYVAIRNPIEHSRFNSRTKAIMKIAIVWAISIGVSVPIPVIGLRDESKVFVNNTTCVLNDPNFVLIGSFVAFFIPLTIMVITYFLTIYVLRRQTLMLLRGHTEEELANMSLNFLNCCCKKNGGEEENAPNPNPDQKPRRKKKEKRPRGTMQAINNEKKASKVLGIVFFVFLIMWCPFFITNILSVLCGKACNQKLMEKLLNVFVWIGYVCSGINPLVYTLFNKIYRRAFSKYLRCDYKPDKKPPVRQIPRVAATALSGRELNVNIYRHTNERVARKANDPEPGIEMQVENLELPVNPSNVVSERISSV
How it was run: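 Homogenized rat frontal cortex (10 mg) with 1.0 nM [3H]mesulergine plus 10 nM spiperone; 10 μM 5-HT defined nonspecific binding.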

| Compound | Ki [µM] |
| --- | --- |
| COc1ccccc1N1CCN(CCCCNC(=O)C23C[C@H]4C[C@@H](C2)C[C@@H](C3)C4)CC1 | 0.225 |

What follows are compounds tested against Adrenergic receptor beta (Rattus norvegicus, UniProt P18090+P10608+P26255) (assay: Binding affinity towards beta adrenergic receptor using [3H]DHA as radioligand).
Format: protein assay
How it was run: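 Homogenized rat frontal cortex (5 mg) labelled with 1 nM [3H]DHA; 1 μM propranolol for nonspecific binding.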

| Compound | Ki [µM] |
| --- | --- |
| COc1ccccc1N1CCN(CCCCNC(=O)C23C[C@H]4C[C@@H](C2)C[C@@H](C3)C4)CC1 | 1.02 |

The compounds below were run against Serotonin 2 (5-HT2) receptor (Rattus norvegicus, UniProt P30994+P08909+P14842) (assay: Binding affinity towards 5-hydroxytryptamine 2 receptor using [3H]DOB as).
Format: protein assay
How it was run: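 [3H]DOB at 0.4 nM on 15 mg homogenized rat frontal cortex; nonspecific binding set with 1 μM cinanserin.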

| Compound | Ki [µM] |
| --- | --- |
| COc1ccccc1N1CCN(CCCCNC(=O)C23C[C@H]4C[C@@H](C2)C[C@@H](C3)C4)CC1 | 0.034 |

The compounds below were run against 5-hydroxytryptamine receptor 1B (Rattus norvegicus, UniProt P28564) (assay: Binding affinity towards 5-hydroxytryptamine 1B receptor using [3H]5-HT as radioligand).
5-hydroxytryptamine receptor 1B, sequence (P28564 whole entry): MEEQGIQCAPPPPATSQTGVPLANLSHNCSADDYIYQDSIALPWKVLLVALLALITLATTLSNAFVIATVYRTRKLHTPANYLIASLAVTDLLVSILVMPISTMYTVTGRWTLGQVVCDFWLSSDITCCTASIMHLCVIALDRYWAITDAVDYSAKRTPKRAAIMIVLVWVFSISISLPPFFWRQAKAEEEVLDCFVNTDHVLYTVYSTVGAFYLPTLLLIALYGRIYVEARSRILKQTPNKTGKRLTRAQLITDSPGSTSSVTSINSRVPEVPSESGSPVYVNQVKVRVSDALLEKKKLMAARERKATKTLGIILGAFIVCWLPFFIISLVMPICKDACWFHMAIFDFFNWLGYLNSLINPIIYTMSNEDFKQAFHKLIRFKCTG

| Compound | Ki [µM] |
| --- | --- |
| COc1ccccc1N1CCN(CCCCNC(=O)C23C[C@H]4C[C@@H](C2)C[C@@H](C3)C4)CC1 | 0.89 |

These compounds were tested against T2, Adrenergic receptor alpha-1 (Rattus norvegicus, UniProt P15823+P23944+P43140) (assay: Binding affinity towards alpha-1 adrenergic receptor of rat frontal cortex using [3H]- WB- 4101 as a radioligand).
T2 sequence (P15823 whole entry): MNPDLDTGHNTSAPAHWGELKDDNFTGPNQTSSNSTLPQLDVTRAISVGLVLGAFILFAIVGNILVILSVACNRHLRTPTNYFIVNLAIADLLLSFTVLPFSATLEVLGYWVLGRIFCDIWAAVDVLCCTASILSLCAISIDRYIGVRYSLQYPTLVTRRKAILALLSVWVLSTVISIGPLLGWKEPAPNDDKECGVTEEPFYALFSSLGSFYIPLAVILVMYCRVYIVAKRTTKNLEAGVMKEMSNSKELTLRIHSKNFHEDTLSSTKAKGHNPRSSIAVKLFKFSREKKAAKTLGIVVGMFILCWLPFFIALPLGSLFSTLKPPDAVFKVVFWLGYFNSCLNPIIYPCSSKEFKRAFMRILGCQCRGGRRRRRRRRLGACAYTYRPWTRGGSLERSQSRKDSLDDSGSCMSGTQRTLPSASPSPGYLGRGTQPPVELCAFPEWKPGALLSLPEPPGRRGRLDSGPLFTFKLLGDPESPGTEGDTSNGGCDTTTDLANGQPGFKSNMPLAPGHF
T2 sequence (P23944 whole entry): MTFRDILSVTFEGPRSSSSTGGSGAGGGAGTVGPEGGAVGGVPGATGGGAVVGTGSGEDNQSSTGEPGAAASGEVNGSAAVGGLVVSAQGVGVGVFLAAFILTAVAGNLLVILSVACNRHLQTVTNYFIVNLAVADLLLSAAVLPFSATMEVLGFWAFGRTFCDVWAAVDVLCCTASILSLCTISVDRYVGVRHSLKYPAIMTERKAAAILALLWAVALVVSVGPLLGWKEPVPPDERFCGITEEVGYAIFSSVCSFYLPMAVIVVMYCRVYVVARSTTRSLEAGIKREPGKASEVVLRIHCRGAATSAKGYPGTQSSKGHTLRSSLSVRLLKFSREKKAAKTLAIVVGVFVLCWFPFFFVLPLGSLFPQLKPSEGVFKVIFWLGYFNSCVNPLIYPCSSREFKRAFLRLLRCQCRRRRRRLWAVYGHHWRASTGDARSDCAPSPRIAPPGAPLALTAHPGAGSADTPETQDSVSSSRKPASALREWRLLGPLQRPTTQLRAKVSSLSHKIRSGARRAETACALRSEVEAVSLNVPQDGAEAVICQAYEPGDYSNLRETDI
T2 sequence (P43140 whole entry): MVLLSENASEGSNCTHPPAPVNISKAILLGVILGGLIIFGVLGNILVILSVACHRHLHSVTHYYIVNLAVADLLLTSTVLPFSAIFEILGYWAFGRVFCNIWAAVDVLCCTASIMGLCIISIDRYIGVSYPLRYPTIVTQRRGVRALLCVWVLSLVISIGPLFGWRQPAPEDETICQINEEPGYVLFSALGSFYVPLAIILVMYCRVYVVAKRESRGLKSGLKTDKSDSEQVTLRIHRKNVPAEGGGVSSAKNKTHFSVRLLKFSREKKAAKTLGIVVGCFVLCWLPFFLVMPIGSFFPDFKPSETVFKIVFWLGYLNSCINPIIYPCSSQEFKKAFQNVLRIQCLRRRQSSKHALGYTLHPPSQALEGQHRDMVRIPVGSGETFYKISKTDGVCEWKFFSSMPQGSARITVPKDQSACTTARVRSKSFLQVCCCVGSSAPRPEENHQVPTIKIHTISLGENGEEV
Format: tissue-based

| Compound | Ki [µM] |
| --- | --- |
| COc1ccccc1N1CCN(CCCCNC(=O)C23C[C@H]4C[C@@H](C2)C[C@@H](C3)C4)CC1 | 0.064 |
| COc1ccccc1N1CCN(CCCCNC(=O)C(C)(C)C)CC1 | 0.074 |
| COc1ccccc1N1CCN(CCCCNC(=O)c2ccc(I)cc2)CC1 | 0.015 |
| COc1ccccc1N1CCN(CCCCNC(=O)c2ccc([N+](=O)[O-])cc2)CC1 | 0.014 |
| O=C1c2ccccc2C(=O)N1CCCCN1CCN(c2ccc([N+](=O)[O-])cc2)CC1 | 0.378 |
| COc1ccc(OC)c(N2CCN(CCCCN3C(=O)c4ccccc4C3=O)CC2)c1 | 0.015 |
| COc1ccccc1N1CCN(CCCCNC(=O)CCCc2ccccc2)CC1 | 0.084 |
| O=C1c2ccccc2C(=O)N1CCCCN1CCN(c2ccccc2[N+](=O)[O-])CC1 | 0.025 |
| COc1ccccc1N1CCN(CCCCNC(=O)c2ccc(Cl)cc2)CC1 | 0.023 |
| COc1ccccc1N1CCN(CCCCNC(=O)c2ccc(O)cc2)CC1 | 0.017 |
| O=C(NCCCCN1CCN(c2cccc3ccccc23)CC1)C12C[C@H]3C[C@@H](C1)C[C@@H](C2)C3 | 0.109 |
| COc1ccccc1N1CCN(CCCCNC(=O)c2ccc(Cl)c(Cl)c2)CC1 | 0.021 |
| O=C1c2ccccc2C(=O)N1CCCCN1CCN(c2cccc3ccccc23)CC1 | 0.022 |
| COc1ccccc1N1CCN(CCCCNC(=O)c2ccc(N)cc2)CC1 | 0.023 |
| CC(=O)Nc1ccc(N2CCN(CCCCN3C(=O)c4ccccc4C3=O)CC2)cc1 | 10 |
| CCCCC(=O)NCCCCN1CCN(c2ccccc2OC)CC1 | 0.084 |

The compounds below were run against T3, 5-hydroxytryptamine receptor 1A (Rattus norvegicus, UniProt P19327) (assay: Binding affinity towards 5-hydroxytryptamine 1A receptor of rat hippocampus using [3H]-8-hydroxy-2-(di-n-propylamine) tetralin (8-OH-DPAT) as a radioligand).
T3 sequence (P19327 whole entry): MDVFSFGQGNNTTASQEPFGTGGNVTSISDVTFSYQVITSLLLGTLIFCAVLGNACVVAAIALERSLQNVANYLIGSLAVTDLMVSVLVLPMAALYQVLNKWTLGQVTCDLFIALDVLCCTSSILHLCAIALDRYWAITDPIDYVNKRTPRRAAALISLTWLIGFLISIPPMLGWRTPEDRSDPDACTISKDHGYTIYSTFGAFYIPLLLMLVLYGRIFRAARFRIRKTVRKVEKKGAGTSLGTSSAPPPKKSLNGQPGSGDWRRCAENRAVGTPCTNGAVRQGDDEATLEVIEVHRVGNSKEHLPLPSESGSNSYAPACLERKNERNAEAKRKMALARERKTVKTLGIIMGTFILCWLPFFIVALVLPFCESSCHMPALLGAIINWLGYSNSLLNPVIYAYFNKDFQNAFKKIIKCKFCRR
Format: tissue-based

| Compound | Ki [µM] |
| --- | --- |
| COc1ccccc1N1CCN(CCCCNC(=O)C23C[C@H]4C[C@@H](C2)C[C@@H](C3)C4)CC1 | 0.0004 |
| COc1ccccc1N1CCN(CCCCNC(=O)C(C)(C)C)CC1 | 0.001 |
| COc1ccccc1N1CCN(CCCCNC(=O)c2ccc(I)cc2)CC1 | 0.004 |
| COc1ccccc1N1CCN(CCCCNC(=O)c2ccc([N+](=O)[O-])cc2)CC1 | 0.0044 |
| O=C1c2ccccc2C(=O)N1CCCCN1CCN(c2ccc([N+](=O)[O-])cc2)CC1 | 1 |
| COc1ccc(OC)c(N2CCN(CCCCN3C(=O)c4ccccc4C3=O)CC2)c1 | 0.022 |
| O=C1c2ccccc2C(=O)N1CCCCN1CCN(c2ccccc2[N+](=O)[O-])CC1 | 0.004 |
| COc1ccccc1N1CCN(CCCCNC(=O)c2ccc(Cl)cc2)CC1 | 0.0036 |
| COc1ccccc1N1CCN(CCCCNC(=O)c2ccc(O)cc2)CC1 | 0.0054 |
| O=C(NCCCCN1CCN(c2cccc3ccccc23)CC1)C12C[C@H]3C[C@@H](C1)C[C@@H](C2)C3 | 0.0007 |
| COc1ccccc1N1CCN(CCCCNC(=O)c2ccc(Cl)c(Cl)c2)CC1 | 0.002 |
| COc1ccccc1N1CCN(CCCCNC(=O)c2ccc(N)cc2)CC1 | 0.0063 |
| CC(=O)Nc1ccc(N2CCN(CCCCN3C(=O)c4ccccc4C3=O)CC2)cc1 | 0.213 |
| CCCCC(=O)NCCCCN1CCN(c2ccccc2OC)CC1 | 0.0075 |
